Publication PMC8248323 (Clinical Pharmacology in Drug Development, 2021)
Read-outs that look alike come from different tables or passages of the source.

Tests used:
[1] = molecular target: breast cancer resistance protein (Homo sapiens, UniProt Q9UNQ0); experiment: In vitro transporter inhibition; assay type: in vitro ADME
[2] = molecular target: T1, OATP1B3 (Homo sapiens, UniProt Q9NPD5); experiment: In vitro transporter inhibition; assay type: in vitro ADME
[3] = molecular target: OAT1 (Homo sapiens, UniProt Q4U2R8); experiment: In vitro transporter inhibition; assay type: in vitro ADME
Sequence of OAT1 (Q4U2R8 whole entry): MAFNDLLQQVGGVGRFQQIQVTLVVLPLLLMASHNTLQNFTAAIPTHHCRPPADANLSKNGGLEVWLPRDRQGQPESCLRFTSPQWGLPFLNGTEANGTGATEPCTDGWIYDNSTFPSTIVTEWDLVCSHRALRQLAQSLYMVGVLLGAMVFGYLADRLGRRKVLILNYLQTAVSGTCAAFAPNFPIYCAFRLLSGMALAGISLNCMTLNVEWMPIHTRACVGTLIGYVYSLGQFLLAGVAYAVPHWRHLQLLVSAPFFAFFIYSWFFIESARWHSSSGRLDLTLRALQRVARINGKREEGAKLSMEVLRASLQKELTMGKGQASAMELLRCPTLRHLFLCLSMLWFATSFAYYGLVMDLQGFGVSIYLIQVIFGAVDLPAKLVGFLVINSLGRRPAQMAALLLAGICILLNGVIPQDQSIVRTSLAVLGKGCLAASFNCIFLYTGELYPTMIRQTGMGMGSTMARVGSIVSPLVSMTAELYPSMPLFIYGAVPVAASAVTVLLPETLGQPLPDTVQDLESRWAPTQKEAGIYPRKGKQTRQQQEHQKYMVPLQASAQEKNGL

[4] = molecular target: T1, OATP1B3; experiment: In vitro transporter substrate assessment; assay type: in vitro ADME
[5] = molecular target: CYP2D6 (Homo sapiens, UniProt P10635); experiment: In vitro CYP inhibition; assay type: in vitro ADME
[6] = both phase 3 studies; cited from earlier work
[7] = molecular target: CYP2C8 (Homo sapiens, UniProt P10632); experiment: In vitro CYP inhibition; assay type: in vitro ADME
[8] = tested on: CYP2B6; assay type: in vitro ADME; settings: in vitro
[9] = molecular target: CYP2A6 (Homo sapiens, UniProt P11509); experiment: In vitro CYP inhibition; assay type: in vitro ADME
Sequence of CYP2A6 (P11509 whole entry): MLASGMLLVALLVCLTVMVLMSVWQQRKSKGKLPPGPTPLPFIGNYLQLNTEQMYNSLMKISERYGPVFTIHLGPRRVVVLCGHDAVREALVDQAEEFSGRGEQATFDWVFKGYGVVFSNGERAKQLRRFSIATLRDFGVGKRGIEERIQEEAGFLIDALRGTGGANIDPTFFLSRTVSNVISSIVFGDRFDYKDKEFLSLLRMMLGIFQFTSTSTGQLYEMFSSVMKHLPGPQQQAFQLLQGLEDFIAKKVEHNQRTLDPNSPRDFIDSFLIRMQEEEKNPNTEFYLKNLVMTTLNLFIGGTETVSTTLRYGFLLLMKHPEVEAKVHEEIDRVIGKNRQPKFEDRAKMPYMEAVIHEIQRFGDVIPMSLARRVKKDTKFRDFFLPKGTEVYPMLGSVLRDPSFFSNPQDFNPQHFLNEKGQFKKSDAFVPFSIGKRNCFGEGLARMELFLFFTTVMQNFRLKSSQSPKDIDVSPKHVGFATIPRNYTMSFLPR

[10] = molecular target: OCT1 (Homo sapiens, UniProt O15245); experiment: In vitro transporter inhibition; assay type: in vitro ADME
[11] = molecular target: OCT2 (Homo sapiens, UniProt O15244); experiment: In vitro transporter inhibition; assay type: in vitro ADME
Sequence of OCT2 (O15244 whole entry): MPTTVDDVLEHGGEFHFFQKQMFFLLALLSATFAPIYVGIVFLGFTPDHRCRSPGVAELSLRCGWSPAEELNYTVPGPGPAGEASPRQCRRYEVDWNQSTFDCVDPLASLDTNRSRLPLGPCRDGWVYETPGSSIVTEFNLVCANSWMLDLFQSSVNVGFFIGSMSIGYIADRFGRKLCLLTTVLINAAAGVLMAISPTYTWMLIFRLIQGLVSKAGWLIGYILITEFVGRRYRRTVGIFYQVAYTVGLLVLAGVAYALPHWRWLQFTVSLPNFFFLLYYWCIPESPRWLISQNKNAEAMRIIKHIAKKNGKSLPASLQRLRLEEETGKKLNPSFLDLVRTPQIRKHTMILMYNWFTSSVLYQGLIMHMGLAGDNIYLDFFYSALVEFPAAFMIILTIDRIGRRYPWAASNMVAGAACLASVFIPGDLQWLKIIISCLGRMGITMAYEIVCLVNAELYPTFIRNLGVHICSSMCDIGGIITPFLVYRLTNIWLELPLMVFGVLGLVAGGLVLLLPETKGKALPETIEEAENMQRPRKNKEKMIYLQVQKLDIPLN

[12] = molecular target: MATE1 (Homo sapiens, UniProt Q96FL8); experiment: In vitro transporter inhibition; assay type: in vitro ADME
Sequence of MATE1 (Q96FL8 whole entry): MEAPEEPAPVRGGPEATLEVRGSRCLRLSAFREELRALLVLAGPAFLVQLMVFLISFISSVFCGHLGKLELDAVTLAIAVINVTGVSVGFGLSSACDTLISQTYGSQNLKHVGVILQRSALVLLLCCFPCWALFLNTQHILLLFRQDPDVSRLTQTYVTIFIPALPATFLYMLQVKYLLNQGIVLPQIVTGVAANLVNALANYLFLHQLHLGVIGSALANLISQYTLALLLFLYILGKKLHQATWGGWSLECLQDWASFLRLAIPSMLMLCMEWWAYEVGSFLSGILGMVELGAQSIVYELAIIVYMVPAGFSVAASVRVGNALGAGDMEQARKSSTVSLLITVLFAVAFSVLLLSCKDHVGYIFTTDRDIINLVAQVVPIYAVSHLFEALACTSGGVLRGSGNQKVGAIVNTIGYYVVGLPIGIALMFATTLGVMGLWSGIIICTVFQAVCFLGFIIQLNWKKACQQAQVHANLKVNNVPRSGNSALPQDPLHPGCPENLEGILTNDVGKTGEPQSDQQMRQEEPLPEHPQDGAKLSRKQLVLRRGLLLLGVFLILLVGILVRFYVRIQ

[13] = molecular target: CYP2E1 (Homo sapiens, UniProt P05181); experiment: In vitro CYP inhibition; assay type: in vitro ADME
Sequence of CYP2E1 (P05181 whole entry): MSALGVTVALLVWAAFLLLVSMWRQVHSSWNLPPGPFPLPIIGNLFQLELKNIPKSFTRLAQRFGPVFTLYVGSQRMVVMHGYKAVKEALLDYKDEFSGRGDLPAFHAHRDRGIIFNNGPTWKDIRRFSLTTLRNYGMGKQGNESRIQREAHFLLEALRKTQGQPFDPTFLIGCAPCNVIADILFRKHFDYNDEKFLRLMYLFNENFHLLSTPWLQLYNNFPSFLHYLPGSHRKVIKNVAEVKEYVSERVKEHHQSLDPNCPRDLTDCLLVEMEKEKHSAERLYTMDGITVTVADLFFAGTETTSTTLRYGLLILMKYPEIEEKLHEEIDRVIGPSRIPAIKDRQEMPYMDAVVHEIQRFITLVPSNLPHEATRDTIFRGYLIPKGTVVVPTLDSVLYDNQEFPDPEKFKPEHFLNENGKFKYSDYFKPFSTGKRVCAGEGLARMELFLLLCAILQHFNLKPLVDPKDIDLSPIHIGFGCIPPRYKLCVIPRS

[14] = molecular target: OAT3 (Homo sapiens, UniProt Q8TCC7); experiment: In vitro transporter inhibition; assay type: in vitro ADME
[15] = molecular target: CYP2B6 (Homo sapiens, UniProt P20813); assay type: in vitro ADME; settings: in vitro
[16] = Phase 1 DDI study 004 part A: lemborexant plasma PK with/without rifampin; assay type: in vivo, human
[17] = Phase 1 DDI study 012: lemborexant plasma PK with/without fluconazole; assay type: in vivo, human; settings: for AUC: human, plasma
[18] = tested on: CYP3A; experiment: in vitro; assay type: in vitro ADME
[19] = molecular target: BCRP (Homo sapiens, UniProt Q9UNQ0); experiment: In vitro transporter substrate assessment; assay type: in vitro ADME
[20] = molecular target: CYP2C9 (Homo sapiens, UniProt P11712); experiment: In vitro CYP inhibition; assay type: in vitro ADME
[21] = molecular target: MATE2‐K (Homo sapiens, UniProt Q86VL8); experiment: In vitro transporter inhibition; assay type: in vitro ADME
Sequence of MATE2‐K (Q86VL8 1-566 isoform Q86VL8-3): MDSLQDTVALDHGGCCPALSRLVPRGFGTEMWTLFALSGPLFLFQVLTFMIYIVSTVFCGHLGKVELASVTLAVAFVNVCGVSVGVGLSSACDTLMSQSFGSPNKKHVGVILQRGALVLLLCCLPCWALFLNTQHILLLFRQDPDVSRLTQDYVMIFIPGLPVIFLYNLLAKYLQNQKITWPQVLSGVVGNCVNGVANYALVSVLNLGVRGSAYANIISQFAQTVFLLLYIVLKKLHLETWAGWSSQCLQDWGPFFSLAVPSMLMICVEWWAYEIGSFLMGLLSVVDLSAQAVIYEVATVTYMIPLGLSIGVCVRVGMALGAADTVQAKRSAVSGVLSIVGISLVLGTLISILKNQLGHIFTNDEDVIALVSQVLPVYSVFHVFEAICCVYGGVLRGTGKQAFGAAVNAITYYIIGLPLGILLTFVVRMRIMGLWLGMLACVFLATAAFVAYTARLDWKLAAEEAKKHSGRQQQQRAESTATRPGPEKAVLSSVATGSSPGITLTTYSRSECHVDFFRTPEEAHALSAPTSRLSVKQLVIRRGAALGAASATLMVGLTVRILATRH

[22] = molecular target: bile salt export pump (Homo sapiens, UniProt O95342); experiment: In vitro transporter inhibition; assay type: in vitro ADME
[23] = molecular target: P‐gp (Homo sapiens, UniProt P08183); experiment: In vitro transporter substrate assessment; assay type: in vitro ADME
[24] = assay type: in vivo, human; settings: for estimated lemborexant exposure: population PK model
[25] = tested on: CYP3A; assay type: in vitro ADME; settings: in vitro
[26] = Safety assessments in phase 1 DDI studies 004 and 012; assay type: in vivo, human
Procedure, shortened: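 Two open-label single-site phase 1 studies in healthy adults, morning dosing. Test compound 10 mg was given alone and with a strong CYP3A inhibitor (200 mg) or inducer (600 mg) daily for 20 days, or with a moderate CYP3A inhibitor (400 mg, then 200 mg daily). It was also given daily for 13 days around CYP3A/CYP2B6 probe substrates. All treatment-emergent and serious AEs were recorded, with serum chemistry, hematology and urinalysis.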

[27] = tested on: CYP3A; assay type: in vitro ADME; settings: in vitro metabolism studies; unpublished data
[28] = Phase 1 DDI study 004 part A: lemborexant plasma PK with/without itraconazole; assay type: in vivo, human
[29] = molecular target: OATP1B1 (Homo sapiens, UniProt Q9Y6L6); experiment: In vitro transporter inhibition; assay type: in vitro ADME
Sequence of OATP1B1 (Q9Y6L6 whole entry): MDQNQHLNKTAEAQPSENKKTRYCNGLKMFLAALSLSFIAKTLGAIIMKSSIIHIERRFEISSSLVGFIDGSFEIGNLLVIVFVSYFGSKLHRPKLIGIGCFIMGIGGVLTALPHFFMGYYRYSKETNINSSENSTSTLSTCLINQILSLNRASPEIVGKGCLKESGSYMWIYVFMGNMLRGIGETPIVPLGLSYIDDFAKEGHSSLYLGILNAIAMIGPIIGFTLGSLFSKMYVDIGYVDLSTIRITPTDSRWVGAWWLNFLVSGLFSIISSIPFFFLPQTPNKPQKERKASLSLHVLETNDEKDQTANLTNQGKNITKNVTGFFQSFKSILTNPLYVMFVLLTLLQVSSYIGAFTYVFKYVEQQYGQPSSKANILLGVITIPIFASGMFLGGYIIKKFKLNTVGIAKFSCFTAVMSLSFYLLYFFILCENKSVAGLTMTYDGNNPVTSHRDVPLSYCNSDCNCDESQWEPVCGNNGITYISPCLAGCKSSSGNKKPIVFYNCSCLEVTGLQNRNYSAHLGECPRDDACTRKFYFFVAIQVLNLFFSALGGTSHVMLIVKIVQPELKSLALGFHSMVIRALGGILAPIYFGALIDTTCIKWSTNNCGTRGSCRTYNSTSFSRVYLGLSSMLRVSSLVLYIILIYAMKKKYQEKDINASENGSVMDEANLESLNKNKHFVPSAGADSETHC

[30] = lemborexant + rifampin / lemborexant alone
[31] = coadministration with fluconazole
[32] = lemborexant + fluconazole / lemborexant alone
[33] = rifampin cohort, N = 15, lemborexant alone days 1‐14, with rifampin days 22‐35
[34] = coadministration with itraconazole
[35] = lemborexant + itraconazole / lemborexant alone

T1 sequence (Q9NPD5 whole entry): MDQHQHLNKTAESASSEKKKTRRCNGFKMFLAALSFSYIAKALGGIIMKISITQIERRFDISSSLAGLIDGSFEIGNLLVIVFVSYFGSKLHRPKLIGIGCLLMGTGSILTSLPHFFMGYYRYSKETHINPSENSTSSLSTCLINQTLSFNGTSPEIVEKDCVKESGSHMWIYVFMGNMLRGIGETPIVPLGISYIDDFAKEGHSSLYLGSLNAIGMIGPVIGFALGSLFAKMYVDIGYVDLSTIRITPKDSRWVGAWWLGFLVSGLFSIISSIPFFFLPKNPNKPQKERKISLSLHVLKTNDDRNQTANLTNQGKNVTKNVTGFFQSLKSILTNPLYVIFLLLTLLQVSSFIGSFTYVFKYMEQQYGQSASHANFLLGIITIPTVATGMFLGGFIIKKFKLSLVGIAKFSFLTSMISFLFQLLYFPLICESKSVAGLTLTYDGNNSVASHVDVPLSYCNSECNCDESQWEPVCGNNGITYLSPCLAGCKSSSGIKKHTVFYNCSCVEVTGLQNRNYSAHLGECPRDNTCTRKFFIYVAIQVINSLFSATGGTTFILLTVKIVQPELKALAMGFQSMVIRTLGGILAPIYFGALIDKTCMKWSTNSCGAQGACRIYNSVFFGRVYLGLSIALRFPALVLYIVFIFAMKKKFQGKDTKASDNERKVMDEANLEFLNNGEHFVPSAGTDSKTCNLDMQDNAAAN

## Cc1ncc(OC[C@@]2(c3cccc(F)c3)C[C@H]2C(=O)Nc2ccc(F)cn2)c(C)n1 [Lemborexant, (1R,2S)‐2‐{[(2,4‐dimethylpyrimidin‐5‐yl)oxy]methyl}‐2‐(3‐fluorophenyl)‐N‐(5‐fluoropyridin‐2‐yl)cyclopropanecarboxamide]
[1]
  inhibition of breast cancer resistance protein: do not inhibit
[2]
  inhibition of OATP1B3: do not inhibit
[3]
  inhibition of OAT1: do not inhibit
[4]
  substrate of OATP1B3: neither lemborexant nor M10 was a substrate
[5]
  inhibition of CYP2D6: do not inhibit
[6]
  tolerability: well tolerated
[7]
  inhibition of CYP2C8: do not inhibit
[8]
  induction of CYP2B6: have the potential to induce
[9]
  inhibition of CYP2A6: do not inhibit
[10]
  inhibition of OCT1: do not inhibit
[11]
  inhibition of OCT2: do not inhibit
[12]
  inhibition of MATE1: do not inhibit
[13]
  inhibition of CYP2E1: do not inhibit
[14]
  inhibition of OAT3: do not inhibit
[15]
  inhibition of CYP2B6: do not inhibit
[16]; coadministration with rifampin
  decrease in lemborexant AUC0‐inf: > 90%
  decrease in lemborexant Cmax: > 90%
[16]; human, plasma, 10 mg
  half-life: 45.6 h
[16]; human, plasma, 10 mg, AUC0‐inf, Geometric LSM, lemborexant 10 mg alone, n = 15, rifampin cohort
  AUC: 389 ng·h/mL
[16]; human, plasma, 10 mg, AUC0‐inf, Mean (SD), lemborexant 10 mg alone, rifampin cohort
  AUC: 428 ng·h/mL
[16]; human, plasma, 10 mg, AUC0‐t, Mean (SD), lemborexant 10 mg alone, rifampin cohort
  AUC: 409 ng·h/mL
[16]; human, plasma, 10 mg, Geometric LSM, lemborexant 10 mg alone, n = 15, rifampin cohort
  Cmax: 55.5 ng/mL
[16]; human, plasma, 10 mg, Mean (SD), lemborexant 10 mg alone, rifampin cohort
  Cmax: 58.9 ng/mL
[16]; human, plasma, AUC0‐inf, Geometric LSM, lemborexant 10 mg + rifampin 600 mg, n = 9
  AUC: 13.4 ng·h/mL
[16]; human, plasma, AUC0‐inf, Mean (SD), lemborexant 10 mg + rifampin 600 mg
  AUC: 15.8 ng·h/mL
[16]; human, plasma, AUC0‐t, Geometric LSM, lemborexant 10 mg + rifampin 600 mg once daily, n = 15
  AUC: 12.3 ng·h/mL
[16]; human, plasma, AUC0‐t, Mean (SD), lemborexant 10 mg + rifampin 600 mg
  AUC: 13.5 ng·h/mL
[16]; human, plasma, Geometric LSM, lemborexant 10 mg + rifampin 600 mg, n = 15
  Cmax: 4.7 ng/mL
[16]; human, plasma, Mean (SD), lemborexant 10 mg + rifampin 600 mg
  Cmax: 5.3 ng/mL
[16]; [30]
  AUC0‐inf, Geometric Mean Ratio (90%CI): 0.034 (0.026‐0.045)
  AUC0‐t, Geometric Mean Ratio (90%CI): 0.033 (0.027‐0.040)
  Cmax, Geometric Mean Ratio (90%CI): 0.085 (0.067‐0.107)
[17]; [31]
  increase in lemborexant AUC0–inf: ~4 fold
  increase in lemborexant Cmax: 1.6 fold
[17]; AUC0‐inf, Geometric LSM, lemborexant 10 mg + fluconazole 200 mg, n = 12
  AUC: 1560 ng·h/mL
[17]; AUC0‐inf, Mean (SD), lemborexant 10 mg + fluconazole 200 mg
  AUC: 1540 ng·h/mL
[17]; AUC0‐t, Geometric LSM, lemborexant 10 mg + fluconazole 200 mg once daily, n = 14
  AUC: 1330 ng·h/mL
[17]; AUC0‐t, Mean (SD), lemborexant 10 mg + fluconazole 200 mg
  AUC: 1360 ng·h/mL
[17]; [32]
  AUC0‐inf, Geometric Mean Ratio (90%CI): 4.175 (3.828‐4.553)
  AUC0‐t, Geometric Mean Ratio (90%CI): 3.759 (3.486‐4.053)
  Cmax, Geometric Mean Ratio (90%CI): 1.622 (1.336‐1.969)
[18]
  KI (inactivation): 25.2 µM
  inhibition at 30 μmol/L: 61.5%
  kinact: 0.000838 s⁻¹
[19]
  substrate of BCRP: neither lemborexant nor M10 was a substrate
[20]
  inhibition of CYP2C9: do not inhibit
[21]
  inhibition of MATE2‐K: do not inhibit
[22]
  inhibition of bile salt export pump: do not inhibit
[23]
  substrate of P‐gp: potential poor substrate
[24]; average, with versus without weak CYP3A inhibitors
  higher exposure with weak CYP3A inhibitors: 30%
[24]; subjects coadministered weak CYP3A inhibitors, n = 15, studies 303 and 304
  estimated lemborexant exposure: 420 ng·h/mL
[24]; subjects not coadministered weak CYP3A inhibitors, n = 257, studies 303 and 304
  estimated lemborexant exposure: 330 ng·h/mL
[24]; with versus without weak CYP3A inhibitors
  degree of CYP3A inhibition (exposure ratio): 1.3 fold
[25]
  induction of CYP3A: have the potential to induce
[26]; across the phase 1 studies
  subjects who experienced sleep paralysis: 4 subjects
[26]; all cases
  time of sleep paralysis after lemborexant dosing: ≤ 1 h
[26]; all cases, resolved, no discontinuation
  severity of sleep paralysis: mild
[26]; phase 1 DDI studies
  changes in laboratory values, vital signs, electrocardiograms, or physical examination findings: no clinically important changes
[26]; phase 1 studies
  tolerability: generally well tolerated
[26]; [33]
  AEs: 4 (26.7) n (%)
  AEs leading to study discontinuation: 0 n (%)
  AEs, Mild: 4 (26.7) n (%)
  AEs, Moderate: 0 n (%)
  AEs, Severe: 0 n (%)
  Death: 0 n (%)
  SAEs: 0 n (%)
  Treatment‐related AEs: 2 (13.3) n (%)
[27]
  metabolic pathway: predominantly metabolized by the cytochrome P450 3A (CYP3A) pathway
[28]; [34]
  increase in lemborexant AUC0–inf: 3.7 fold
  increase in lemborexant Cmax: 1.4 fold
[28]; human, plasma, 10 mg
  half-life: 54.4 h
[28]; human, plasma, 10 mg, AUC0‐inf, Geometric LSM, lemborexant 10 mg alone, n = 15, itraconazole cohort
  AUC: 433 ng·h/mL
[28]; human, plasma, 10 mg, AUC0‐inf, Mean (SD), lemborexant 10 mg alone, itraconazole cohort
  AUC: 464 ng·h/mL
[28]; human, plasma, 10 mg, AUC0‐t, Mean (SD), lemborexant 10 mg alone, itraconazole cohort
  AUC: 437 ng·h/mL
[28]; human, plasma, AUC0‐inf, Geometric LSM, lemborexant 10 mg + itraconazole 200 mg, n = 11
  AUC: 1600 ng·h/mL
[28]; human, plasma, AUC0‐inf, Mean (SD), lemborexant 10 mg + itraconazole 200 mg
  AUC: 1640 ng·h/mL
[28]; human, plasma, AUC0‐t, Geometric LSM, lemborexant 10 mg + itraconazole 200 mg once daily, n = 14
  AUC: 1480 ng·h/mL
[28]; human, plasma, AUC0‐t, Mean (SD), lemborexant 10 mg + itraconazole 200 mg
  AUC: 1540 ng·h/mL
[28]; human, plasma, Cmax, Mean (SD), lemborexant 10 mg + itraconazole 200 mg
  Cmax: 75 ng/mL
[28]; [35]
  AUC0‐inf, Geometric Mean Ratio (90%CI): 3.702 (3.183‐4.306)
  AUC0‐t, Geometric Mean Ratio (90%CI): 3.605 (3.122‐4.162)
  Cmax, Geometric Mean Ratio (90%CI): 1.360 (1.181‐1.567)
[29]
  inhibition of OATP1B1: do not inhibit
